Measured values from ChEMBL document CHEMBL1126608.

Columns and labels:
[1] = molecular target: Muscarinic acetylcholine receptor M3 (Cavia porcellus) (UniProt Q8VH26); assay: Antagonist activity against muscarinic M3 receptor from guinea pig ileum; type: functional, tissue-based
In short: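 Longitudinal guinea pig ileum strips suspended in oxygenated Krebs buffer; carbachol concentration-response curves with or without at least three increasing antagonist concentrations (5-min preincubation). Contraction as % of maximal carbachol response without antagonist.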

[2] = molecular target: T1, Muscarinic acetylcholine receptor M2 (Homo sapiens) (UniProt P08172); assay: Antagonist activity against muscarinic M2 receptor from guinea pig atria; type: functional; details: Cavia porcellus; target entry is the homologue from another species
T1 sequence (whole entry): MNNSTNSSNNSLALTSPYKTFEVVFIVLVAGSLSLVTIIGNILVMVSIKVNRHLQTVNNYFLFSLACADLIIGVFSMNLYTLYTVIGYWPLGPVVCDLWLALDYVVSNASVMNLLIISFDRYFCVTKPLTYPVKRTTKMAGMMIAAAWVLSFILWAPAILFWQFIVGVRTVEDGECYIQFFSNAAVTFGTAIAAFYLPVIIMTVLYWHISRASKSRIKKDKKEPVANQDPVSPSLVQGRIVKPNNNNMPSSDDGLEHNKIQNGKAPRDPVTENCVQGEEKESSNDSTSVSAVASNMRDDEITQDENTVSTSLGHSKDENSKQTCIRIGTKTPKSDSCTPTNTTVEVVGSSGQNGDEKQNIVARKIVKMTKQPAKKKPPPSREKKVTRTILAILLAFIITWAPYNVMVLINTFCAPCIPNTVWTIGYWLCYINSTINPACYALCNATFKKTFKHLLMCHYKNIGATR
In short: (§1)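 Isolated guinea pig right atria in Krebs-Henseleit buffer; cumulative carbachol concentration-rate response curves before and after at least three increasing antagonist concentrations (5-min preincubation). Responses as % of maximal carbachol-induced rate inhibition without antagonist.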

[3] = molecular target: T2, Muscarinic acetylcholine receptor (Homo sapiens) (UniProt P20309+P08173+P11229+P08172+P08912); details: Cavia porcellus
[4] = molecular target: T2, Muscarinic acetylcholine receptor (Homo sapiens); assay: In vivo antimuscarinic activity to decrease carbachol-stimulated salivation in guinea pig; type: functional, organism-based; details: Cavia porcellus; target entry is the homologue from another species
In short: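 Guinea pigs dosed sc with various antagonist doses; 30 min later carbachol 0.1 mg/kg ip; ability to respond to agonist scored 5-10 min afterwards.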

[5] = molecular target: T1, Muscarinic acetylcholine receptor M2 (Homo sapiens); assay: Antagonist activity against muscarinic M2 receptor from guinea pig atria; Non competitive; type: functional; details: Cavia porcellus; filed as antagonist; target entry is the homologue from another species; in short: as §1
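For ID50 in this document: in vivo guinea pig assay: antimuscarinic effect measured as reduced salivation after carbachol stimulation.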

Sequence of Muscarinic acetylcholine receptor M3 (Cavia porcellus) (Q8VH26 1-587): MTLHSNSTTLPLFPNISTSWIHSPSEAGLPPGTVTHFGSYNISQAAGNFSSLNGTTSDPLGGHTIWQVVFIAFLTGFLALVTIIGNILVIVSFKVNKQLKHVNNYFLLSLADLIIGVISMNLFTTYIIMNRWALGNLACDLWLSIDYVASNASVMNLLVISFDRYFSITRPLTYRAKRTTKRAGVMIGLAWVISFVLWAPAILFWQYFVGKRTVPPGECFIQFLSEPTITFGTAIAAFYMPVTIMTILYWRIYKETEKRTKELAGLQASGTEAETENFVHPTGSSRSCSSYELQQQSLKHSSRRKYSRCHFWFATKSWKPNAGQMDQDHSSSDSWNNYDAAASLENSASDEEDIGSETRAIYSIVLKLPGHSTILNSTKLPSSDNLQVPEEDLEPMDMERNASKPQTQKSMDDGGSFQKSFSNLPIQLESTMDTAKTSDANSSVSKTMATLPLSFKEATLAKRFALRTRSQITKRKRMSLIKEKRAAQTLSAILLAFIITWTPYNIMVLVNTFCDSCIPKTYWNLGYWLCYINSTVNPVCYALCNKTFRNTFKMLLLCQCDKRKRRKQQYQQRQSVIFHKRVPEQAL

Question: `O=C(CN1CCN(c2ccc([N+](=O)[O-])cc2)CC1)C(O)(c1ccccc1)C1CCC1` (stereo not given) was tested. Which Kb [1] did it give?
Answer: > 10000 nM

Question: What about the Kb [2] of the same compound?
Answer: > 10000 nM

Question: How did the ID50 [3] turn out when `O=C(CN1CCN(CCO)CC1)C(O)(c1ccccc1)C1CCC1` (stereo not given) was run?
Answer: 4.93 mg/kg

Question: What about the Kb [1] of the same compound?
Answer: 185 nM

Question: And the Kb [2]?
Answer: 2350 nM

Question: What does the source list for `O=C(CN1CCN(Cc2ccccc2)CC1)C(O)(c1ccccc1)c1ccccc1`?
Answer: ID50 [3]: > 100 mg/kg; Kb [1]: 6 nM; Kb [2]: 1460 nM

Question: How did the ID50 [3] turn out when `O=C(CN1CCN(Cc2ccccc2)CC1)C(O)(c1ccccc1)C1CC1` (stereo not given) was run?
Answer: 9.9 mg/kg

Question: What about the Kb [1] of the same compound?
Answer: 24 nM

Question: What about the Kb [2] of the same compound?
Answer: 225 nM

Question: What does the source list for `O=C(CN1CCN(Cc2ccccc2)CC1)C(O)(c1ccccc1)C1CCCCC1` (stereo not given)?
Answer: ID50 [3]: 4.38 mg/kg; Kb [1]: 12 nM; Kb [2]: 282 nM

Question: For `O=C(CN1CCN(C2CCC2)CC1)C(O)(c1ccccc1)C1CCC1` (stereo not given), which ID50 [3] is on record?
Answer: 18.3 mg/kg

Question: What about the Kb [1] of the same compound?
Answer: 230 nM

Question: And the Kb [2]?
Answer: 1800 nM

Question: How did the Kb [1] turn out when `O=C(CN1CCN(Cc2ccc3c(c2)OCO3)CC1)C(O)(c1ccccc1)C1CCC1` (stereo not given) was run?
Answer: 8 nM

Question: And the Kb [2]?
Answer: 45 nM

Question: And the ED50 [4]?
Answer: 4 mg/kg

Question: Which results are given for `CN1CCN(CC(=O)C(O)(c2ccccc2)C2CCC2)CC1` (stereo not given)?
Answer: ID50 [3]: 0.72 mg/kg; Kb [1]: 13 nM; Kb [2]: 79 nM

Question: What does the source list for `O=C(CN1CCN(Cc2ccccc2Cl)CC1)C(O)(c1ccccc1)C1CCC1` (stereo not given)?
Answer: Kb [1]: 56 nM; Kb [2]: > 10000 nM

Question: Which ID50 [3] does the source give for `N#CCN1CCN(CC(=O)C(O)(c2ccccc2)C2CCC2)CC1` (stereo not given) here?
Answer: 35.7 mg/kg

Question: What about the Kb [1] of the same compound?
Answer: 2710 nM

Question: And the Kb [2]?
Answer: > 30000 nM

Question: `O=C(CN1CCN(Cc2cccs2)CC1)C(O)(c1ccccc1)C1CCC1` (stereo not given) was tested. Which ID50 [3] did it give?
Answer: 25 mg/kg

Question: And the Kb [1]?
Answer: 43.8 nM

Question: What about the Kb [2] of the same compound?
Answer: 491 nM

Question: Which ID50 [3] does the source give for `CCCN1CCN(CC(=O)C(O)(c2ccccc2)C2CCC2)CC1` (stereo not given) here?
Answer: 31.1 mg/kg

Question: What about the Kb [1] of the same compound?
Answer: 673 nM

Question: What about the Kb [2] of the same compound?
Answer: 1190 nM

Question: What does the source list for `CC(C)CC(O)(C(=O)CN1CCN(Cc2ccccc2)CC1)c1ccccc1` (stereo not given)?
Answer: ID50 [3]: 43.4 mg/kg; Kb [1]: 171 nM; Kb [2]: > 3000 nM

Question: What does the source list for `O=C(CN1CCNCC1)C(O)(c1ccccc1)C1CCC1` (stereo not given)?
Answer: ID50 [3]: 1.65 mg/kg; Kb [1]: 87 nM; Kb [2]: 940 nM

Question: For `O=C(CN1CCN(C(c2ccccc2)c2ccccc2)CC1)C(O)(c1ccccc1)C1CCC1` (stereo not given), which Kb [1] is on record?
Answer: > 10000 nM

Question: What about the Kb [2] of the same compound?
Answer: > 100000 nM

Question: Which results are given for `O=C(CN1CCN(CC(=O)C(O)(c2ccccc2)C2CCC2)CC1)C(O)(c1ccccc1)C1CCC1` (stereo not given)?
Answer: Kb [1]: 207 nM; Kb [2]: > 1000 nM

Question: What does the source list for `Cc1ccccc1CN1CCN(CC(=O)C(O)(c2ccccc2)C2CCC2)CC1` (stereo not given)?
Answer: Kb [1]: 199 nM; Kb [2]: > 1000 nM

Question: How did the Kb [1] turn out when `O=C(CN1CCN(CC(=O)C(O)(c2ccccc2)C2CCC2)CC1)N1CCCC1` (stereo not given) was run?
Answer: 210 nM

Question: What about the Kb [2] of the same compound?
Answer: > 3000 nM

Question: With `Cc1ccc(CN2CCN(CC(=O)C(O)(c3ccccc3)C3CCC3)CC2)cc1` (stereo not given) as the compound, how does the ID50 [3] read?
Answer: 8.4 mg/kg

Question: And the Kb [1]?
Answer: 11 nM

Question: And the Kb [2]?
Answer: 82 nM

Question: What does the source list for `COc1ccc(CN2CCN(CC(=O)C(O)(c3ccccc3)C3CCC3)CC2)cc1` (stereo not given)?
Answer: ID50 [3]: 10.8 mg/kg; Kb [1]: 27.9 nM; Kb [2]: 263 nM

Question: Which results are given for `C=CCN1CCN(CC(=O)C(O)(c2ccccc2)C2CCCCC2)CC1` (stereo not given)?
Answer: ID50 [3]: 21 mg/kg; Kb [1]: 25.6 nM; Kb [2]: 425 nM

Question: How did the ID50 [3] turn out when `O=C(CN1CCN(Cc2ccc([N+](=O)[O-])cc2)CC1)C(O)(c1ccccc1)C1CCC1` (stereo not given) was run?
Answer: 21 mg/kg

Question: What about the Kb [1] of the same compound?
Answer: 105 nM

Question: What about the Kb [2] of the same compound?
Answer: 2700 nM

Question: With `C#CCN1CCN(CC(=O)C(O)(c2ccccc2)C2CCCCC2)CC1` (stereo not given) as the compound, how does the Kb [1] read?
Answer: 260 nM

Question: And the Kb [2]?
Answer: 5670 nM

Question: For `CC(C)=CCN1CCN(CC(=O)C(O)(c2ccccc2)C2CCC2)CC1` (stereo not given), which ID50 [3] is on record?
Answer: 4.9 mg/kg

Question: What about the Kb [1] of the same compound?
Answer: 22 nM

Question: What about the Kb [2] of the same compound?
Answer: 305 nM

Question: Which results are given for `COc1cccc(CN2CCN(CC(=O)C(O)(c3ccccc3)C3CCC3)CC2)c1` (stereo not given)?
Answer: Kb [1]: 17 nM; Kb [2]: 136 nM

Question: `O=C(CN1CCN(c2ccccc2)CC1)C(O)(c1ccccc1)C1CCC1` (stereo not given) was tested. Which Kb [1] did it give?
Answer: 624 nM

Question: And the Kb [2]?
Answer: > 30000 nM

Question: Which Kb [1] does the source give for `O=C(CN1CCC(N2CCCC2)CC1)C(O)(c1ccccc1)C1CCC1` (stereo not given) here?
Answer: > 10000 nM

Question: What about the Kb [2] of the same compound?
Answer: 2440 nM

Question: Which results are given for `CN1CCN(CC(=O)C(O)(c2ccccc2)C2CCCCC2)CC1` (stereo not given)?
Answer: Kb [1]: 15 nM; Kb [2]: 210 nM; ED50 [4]: 1.84 mg/kg

Question: With `O=C(CN1CCC(N2CCCC2)CC1)C(O)(c1ccccc1)C1CCCCC1` (stereo not given) as the compound, how does the Kb [1] read?
Answer: 349 nM

Question: And the Kb [2]?
Answer: 4510 nM

Question: How did the ID50 [3] turn out when `O=C(CN1CCN(Cc2ccccc2)CC1)C(O)(c1ccccc1)C1CCCC1` (stereo not given) was run?
Answer: 0.24 mg/kg

Question: What about the Kb [1] of the same compound?
Answer: 2.6 nM

Question: What about the Kb [2] of the same compound?
Answer: 78 nM

Question: `CCOC(=O)N1CCN(CC(=O)C(O)(c2ccccc2)C2CCCCC2)CC1` (stereo not given) was tested. Which Kb [1] did it give?
Answer: > 10000 nM

Question: And the Kb [2]?
Answer: > 30000 nM

Question: Which Kb [1] does the source give for `O=C(CN1CCN(CCc2ccccc2)CC1)C(O)(c1ccccc1)C1CCC1` (stereo not given) here?
Answer: 302 nM

Question: And the Kb [2]?
Answer: > 1000 nM

Question: Which results are given for `O=C(CN1CCC(O)CC1)C(O)(c1ccccc1)C1CCC1` (stereo not given)?
Answer: Kb [1]: 472 nM; Kb [2]: 2340 nM

Question: `COc1ccccc1N1CCN(CC(=O)C(O)(c2ccccc2)C2CCC2)CC1` (stereo not given) was tested. Which Kb [1] did it give?
Answer: > 10000 nM

Question: What about the Kb [2] of the same compound?
Answer: > 10000 nM

Question: Which results are given for `C=CCCN1CCN(CC(=O)C(O)(c2ccccc2)C2CCC2)CC1` (stereo not given)?
Answer: ID50 [3]: 27.2 mg/kg; Kb [1]: 35.6 nM; Kb [5]: Non-competitive antagonist

Question: Which results are given for `O=C(CN1CCN(Cc2cccc(Cl)c2)CC1)C(O)(c1ccccc1)C1CCC1` (stereo not given)?
Answer: ID50 [3]: 8.3 mg/kg; Kb [1]: 27 nM; Kb [2]: 380 nM

Question: With `CN(C)CCNCC(=O)C(O)(c1ccccc1)C1CCCCC1` (stereo not given) as the compound, how does the Kb [1] read?
Answer: 5.5 nM

Question: And the Kb [2]?
Answer: 216 nM

Question: What about the ED50 [4] of the same compound?
Answer: 0.13 mg/kg

Question: How did the ID50 [3] turn out when `O=C(CN1CCN(C/C=C\c2ccccc2)CC1)C(O)(c1ccccc1)C1CCC1` (stereo not given) was run?
Answer: 1.2 mg/kg

Question: What about the Kb [1] of the same compound?
Answer: 9.92 nM

Question: And the Kb [2]?
Answer: 2.3 nM

Question: For `O=C(CN1CCN(CCO)CC1)C(O)(c1ccccc1)C1CCCCC1` (stereo not given), which Kb [1] is on record?
Answer: 53 nM

Question: And the Kb [2]?
Answer: 530 nM

Question: What about the ED50 [4] of the same compound?
Answer: > 10 mg/kg

Question: For `C=C(C)CN1CCN(CC(=O)C(O)(c2ccccc2)C2CCC2)CC1` (stereo not given), which Kb [1] is on record?
Answer: 100 nM

Question: And the Kb [2]?
Answer: 551 nM

Question: What about the ED50 [4] of the same compound?
Answer: 17 mg/kg

Question: Which Kb [1] does the source give for `O=C(CN1CCN(Cc2ccco2)CC1)C(O)(c1ccccc1)C1CCC1` (stereo not given) here?
Answer: 750 nM

Question: And the Kb [2]?
Answer: > 30000 nM

Question: Which ID50 [3] does the source give for `O=C(CN1CCN(Cc2ccc(Cl)cc2)CC1)C(O)(c1ccccc1)C1CCC1` (stereo not given) here?
Answer: 9.8 mg/kg

Question: And the Kb [1]?
Answer: 16 nM

Question: What about the Kb [2] of the same compound?
Answer: 515 nM

Question: `CCOc1ccccc1N1CCN(CC(=O)C(O)(c2ccccc2)C2CCC2)CC1` (stereo not given) was tested. Which Kb [1] did it give?
Answer: > 10000 nM

Question: And the Kb [2]?
Answer: > 10000 nM

Question: What does the source list for `C=CCN1CCN(CC(=O)C(O)(c2ccccc2)C2CCC2)CC1` (stereo not given)?
Answer: ID50 [3]: 20.4 mg/kg; Kb [1]: 60 nM; Kb [2]: 299 nM
